Experimental data from PubChem BioAssay AID540324 (Johns Hopkins Ion Channel Center, 2011).
Active and inactive are the calls of the source.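 Rule for the calls: active = maximum inhibition above 30% at any tested concentration, with a dose response curve fitted; inactive = no inhibition at any dose or no dose response curve.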

Test: thallium flux inhibition in parental HEK293 cells, SAR follow-up, counter-screen for KCNK9 inhibitor project, cell-based, FluxOR thallium flux, concentration-response, set 2 (AID 540324)
Settings: FluxOR fluorescence ratio; series mostly up to 30 µM
Method in brief: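 Assay system: parental HEK293 cells. Probe or stimulus: K+/Tl+ sulfate stimulus, 5x stock. Compound dosing: 10 concentrations. Times: dye loading 90 min at room temperature in dark, compound exposure 20 min. Technique: FluxOR thallium-flux fluorescence. Repeats: at least two replicates per compound.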

Row | Structure (SMILES) | outcome
1 | COc1ccccc1C(=O)Nc1cccc(NC(=O)c2ccccc2OC)c1 | inactive
2 | O=C(Nc1cccc(NC(=O)c2ccncc2)c1)c1ccccc1 | inactive
3 | O=C(Nc1cccc(NC(=O)c2ccsc2)c1)c1ccccc1 | inactive
4 | Cc1cccc(C(=O)Nc2cccc(NC(=O)c3ccccc3C(C)C)c2)c1 | inactive
5 | O=C(Nc1ccccc1Cl)c1cccc(NC(=O)C2CCCC2)c1 | inactive
6 | Cc1cccc(C(=O)Nc2cccc(NC(=O)c3ccccc3C)c2)c1 | inactive
7 | O=C(Nc1cccc(NC(=O)c2cccs2)c1)c1ccccc1 | inactive
8 | Cc1cccc(C(=O)Nc2cccc(NC(=O)c3ccccc3C(F)(F)F)c2)c1 | inactive
9 | O=C(Nc1cccc(NC(=O)c2cccc(F)c2)c1)c1ccccc1 | inactive
10 | CCOc1ccccc1NC(=O)c1cccc(NC(=O)CC2CCCC2)c1 | inactive
11 | CCOc1ccccc1NC(=O)c1cccc(NC(=O)C2CCCC2)c1 | inactive
12 | CCOc1ccc(NC(=O)c2cccc(NC(=O)C3CCCC3)c2)cc1 | inactive
13 | O=C(Nc1cccc(NC(=O)c2ccccn2)c1)c1ccccc1 | inactive
14 | S=c1[nH]nc(-c2ccco2)n1CC1CCCCC1 | inactive
15 | CC(C1CC2CCC1C2)n1c(-c2ccco2)n[nH]c1=S (stereo not given) | inactive
16 | COc1ccccc1C(=O)Nc1cccc(NC(=O)c2ccccc2C(C)C)c1 | inactive
17 | Cc1cccc(C(=O)Nc2cccc(NC(=O)c3cccc(Cl)c3)c2)c1 | inactive
18 | CCOc1ccccc1NC(=O)c1cccc(NC(=O)C2CCCO2)c1 (stereo not given) | inactive

Row | Structure (SMILES) | outcome
19 | COc1ccccc1NC(=O)c1cccc(NC(=O)c2ccccc2)c1 | inactive
20 | O=C(Nc1cccc(NC(=O)c2ccccc2C(F)(F)F)c1)c1ccccc1 | inactive
21 | CCOc1ccccc1C(=O)Nc1cccc(NC(=O)c2cccc(C)c2)c1 | inactive
22 | CCOc1ccccc1NC(=O)c1cccc(NC(=O)C2CC2)c1 | inactive
23 | CCOc1ccccc1C(=O)Nc1cccc(NC(=O)c2ccccc2C(F)(F)F)c1 | inactive
24 | Cc1cccc(C(=O)Nc2cccc(NC(=O)c3ccc(C(F)(F)F)cc3)c2)c1 | inactive
25 | COc1ccccc1C(=O)Nc1cccc(NC(=O)c2ccccc2C)c1 | inactive
26 | O=C(Nc1cccc(NC(=O)c2ccccc2)c1)c1ccccc1 | inactive
27 | Cc1cccc(C(=O)Nc2cccc(NC(=O)c3ccc(Cl)cc3)c2)c1 | inactive
28 | COc1ccccc1C(=O)Nc1cccc(NC(=O)c2ccccc2OC(F)(F)F)c1 | inactive
29 | COc1cccc(C(=O)Nc2cccc(NC(=O)c3cccc(C)c3)c2)c1 | inactive
30 | Cc1cccc(C(=O)Nc2cccc(NC(=O)c3ccccc3)c2)c1 | inactive
31 | COc1ccc(-c2n[nH]c(=S)n2C(C)C2CC3CCC2C3)cc1 (stereo not given) | inactive
32 | Cc1cccc(C(=O)Nc2cccc(NC(=O)c3cccc(C)c3)c2)c1 | inactive
33 | CCOc1ccccc1NC(=O)c1cccc(NC(=O)C2CCOC2)c1 (stereo not given) | inactive
34 | COc1ccccc1-c1n[nH]c(=S)n1C(C)C1CC2CCC1C2 (stereo not given) | inactive
35 | O=C(Nc1cccc(NC(=O)c2cccc(C(F)(F)F)c2)c1)c1ccccc1 | inactive
